Assay results: PubChem BioAssay AID623885 (Vanderbilt Specialized Chemistry Center, 2012)
Values joined by “and” are separate entries in the source; they are usually repeats but may differ in a detail not shown here. Equal values may be shown once. Active and inactive are the calls of the source.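 Rule for the calls: active = mean half-maximal effective concentration under 30 µM; inactive = the rest.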

Biological target: Metabotropic glutamate receptor 3 (Rattus norvegicus) (UniProt P31422)
Test: inhibition of glutamate response at mGlu3 – thallium flux, HEK/GIRK cells, rat, dose response (AID 623885)
Settings: HEK293 GIRK rat mGlu3, thallium flux fluorescence
Summary of the method: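 Test system – HEK cells stably co-expressing GIRK channels, M4 muscarinic receptor, rat mGlu3 · Compound – 10 points, 1:3 serial dilution · Times – dye loading 1 h room temperature, compounds ~2.5 min · Measured by – thallium influx through GIRK, FluoZin-2 AM fluorescence · Read-out – baseline-normalized fluorescence slope 5–15 s post thallium/agonist, four-parameter logistic fit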

Sequence of Metabotropic glutamate receptor 3 (Rattus norvegicus) (P31422 whole entry, looked up): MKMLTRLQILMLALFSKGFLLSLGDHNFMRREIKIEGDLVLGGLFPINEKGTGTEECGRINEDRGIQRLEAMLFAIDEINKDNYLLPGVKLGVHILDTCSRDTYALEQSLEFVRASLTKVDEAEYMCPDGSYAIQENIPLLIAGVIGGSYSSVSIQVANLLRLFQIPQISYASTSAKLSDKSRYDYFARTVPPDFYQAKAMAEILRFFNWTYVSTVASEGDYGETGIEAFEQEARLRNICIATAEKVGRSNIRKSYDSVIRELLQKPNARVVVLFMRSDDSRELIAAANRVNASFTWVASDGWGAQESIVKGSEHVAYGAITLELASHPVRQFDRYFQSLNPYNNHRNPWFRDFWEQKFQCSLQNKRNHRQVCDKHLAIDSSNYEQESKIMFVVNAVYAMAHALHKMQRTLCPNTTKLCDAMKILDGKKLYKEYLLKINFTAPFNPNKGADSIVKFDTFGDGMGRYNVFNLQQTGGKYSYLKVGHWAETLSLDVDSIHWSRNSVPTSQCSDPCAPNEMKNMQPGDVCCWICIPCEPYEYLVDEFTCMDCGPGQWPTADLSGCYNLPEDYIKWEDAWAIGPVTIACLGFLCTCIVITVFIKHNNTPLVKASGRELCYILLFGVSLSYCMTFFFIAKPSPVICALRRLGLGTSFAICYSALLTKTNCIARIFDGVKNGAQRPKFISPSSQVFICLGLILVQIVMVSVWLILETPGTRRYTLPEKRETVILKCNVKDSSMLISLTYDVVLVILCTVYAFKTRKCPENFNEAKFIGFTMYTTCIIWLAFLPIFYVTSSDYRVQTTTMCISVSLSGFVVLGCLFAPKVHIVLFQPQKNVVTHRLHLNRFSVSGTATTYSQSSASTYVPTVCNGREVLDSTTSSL

| Structure (SMILES) | IC50 [µM] |
| --- | --- |
| COc1ccc(C#Cc2ccc(C(=O)N3CCC[C@H](CO)C3)cc2)cc1 | 3.46 |
| COc1ccc(C#Cc2ccc(C(=O)N3CCC[C@@H](CO)C3)cc2)cc1 | 1.48 |
| COc1ccc(C#Cc2ccc(C(=O)N3CCCC(CO)C3)cc2)cc1 (stereo unspecified) | 2.46 |

Same assay, conditions: HEK293 GIRK rat mGlu3, thallium flux fluorescence; at 30 µM (top of the series)

| Structure (SMILES) | percent of glutamate max response |
| --- | --- |
| COc1ccc(C#Cc2ccc(C(=O)N3CCCC(O)C3)cc2)cc1 (stereo unspecified) | -1.25 |
| COc1ccc(C#Cc2ccc(C(=O)N3CCOCC3)cc2)cc1 | 65.1 |
| CCC(N)(C#Cc1ccc(C(=O)N2CCC(O)CC2)cc1)CC | inactive |
| O=C(c1ccc(C#CCCCCCl)cc1)N1CCC(O)CC1 | 47.8 |
| CCOC1CCN(C(=O)c2ccc(C#Cc3ccc(OC)cc3)cc2)CC1 | inactive |
| O=C(c1ccc(C#CCC2CCCCC2)cc1)N1CCC(O)CC1 | 4.33 |
| N#CCCCC#Cc1ccc(C(=O)N2CCC(O)CC2)cc1 | inactive |
| O=C(c1ccc(C#CC2=CCCCC2)cc1)N1CCC(O)CC1 | 46.1 |
| CN(C)CC#Cc1ccc(C(=O)N2CCC(O)CC2)cc1 | inactive |
| O=C(c1ccc(C#Cc2ccc(C(F)(F)F)cc2)cc1)N1CCC(O)CC1 | 54.2 |
| COc1ccc(C#Cc2ccc(C(=O)N3CCC3)cc2)cc1 | 31.5 |
| O=C(c1ccc(C#CC2(O)CCCCC2)cc1)N1CCC(O)CC1 | inactive |
| CCCC(O)C#Cc1ccc(C(=O)N2CCC(O)CC2)cc1 (stereo unspecified) | inactive |
| COc1ccccc1C#Cc1ccc(C(=O)N2CCC(O)CC2)cc1 | inactive |
| COc1ccc(C#Cc2ccc(C(=O)N3CCN(C(C)C)CC3)cc2)cc1 | 1.26 |
| COc1ccc(C#Cc2cccc(C(=O)N3CCC(O)CC3)c2)cc1 | 13.9 |
| COc1ccc(C#Cc2ccc(C(=O)N3CCC4CCCCC4C3)cc2)cc1 (stereo unspecified) | inactive |
| Cc1ccccc1C#Cc1ccc(C(=O)N2CCC(O)CC2)cc1 | 10.8 |
| CC(C)CCC#Cc1ccc(C(=O)N2CCC(O)CC2)cc1 | 24.7 |
| O=C(c1ccc(C#CCCCCO)cc1)N1CCC(O)CC1 | inactive |
| O=C(c1ccc(C#Cc2ccccn2)cc1)N1CCC(O)CC1 | inactive |

| Structure (SMILES) | percent of glutamate max response |
| --- | --- |
| COc1ccc(C#Cc2ccc(C(=O)N(CCO)c3ccccc3)cc2)cc1 | inactive |
| O=C(c1ccc(C#Cc2ccc(-c3ccccc3)cc2)cc1)N1CCC(O)CC1 | inactive |
| COc1ccc(C#Cc2ccc(C(=O)N3CCC(OC)CC3)cc2)cc1 | inactive |
| CCCC1(O)CCN(C(=O)c2ccc(C#Cc3ccc(OC)cc3)cc2)CC1 | inactive |
| CCCCN(CCO)C(=O)c1ccc(C#Cc2ccc(OC)cc2)cc1 | 8.56 |
| O=C(c1ccc(I)cc1)N1CCC(O)CC1 | inactive |
| O=C(c1ccc(C#Cc2cccc3ccccc23)cc1)N1CCC(O)CC1 | 32.7 |
| COc1ccc(C#Cc2ccc(C(=O)NC(C)(C)C)cc2)cc1 | inactive |
| CCc1ccc(C#Cc2ccc(C(=O)N3CCC(O)CC3)cc2)cc1 | 62 |
| O=C(c1ccc(C#Cc2ccccc2)cc1)N1CCC(O)CC1 | 11.6 |
| CCC1(O)CCN(C(=O)c2ccc(C#Cc3ccc(OC)cc3)cc2)CC1 | 46.4 |
| COc1ccc(C#Cc2ccc(C(=O)NCCCCO)cc2)cc1 | inactive |
| O=C(c1ccc(C#CC2(O)CCCC2)cc1)N1CCC(O)CC1 | inactive |
| CC(C)(C)NC(=O)CN1CCc2cc(C#Cc3ccccc3)ccc2C1=O | 51.4 |
| COc1ccc(C#Cc2ccccc2C(=O)N2CCC(O)CC2)cc1 | inactive |
| COc1ccc(C#Cc2ccc(C(=O)N3CCC[C@@H](C(=O)O)C3)cc2)cc1 | 19.5 |
| COc1ccc(C#Cc2ccc(C(=O)N3CCC(CO)C3)cc2)cc1 (stereo unspecified) | 14.7 |
| CC(C)(C)OC(=O)N1CCC(NC(=O)CN2CCc3cc(C#Cc4ccccc4)ccc3C2=O)CC1 | 33.8 |
| O=C(c1ccc(C#CCCCN2C(=O)c3ccccc3C2=O)cc1)N1CCC(O)CC1 | inactive |
| CCN1CCC[C@H]1CNC(=O)c1ccc(C#Cc2ccc(OC)cc2)cc1 | 5.77 |
| O=C(c1ccc(C#CCN2C(=O)c3ccccc3C2=O)cc1)N1CCC(O)CC1 | inactive |

| Structure (SMILES) | percent of glutamate max response |
| --- | --- |
| O=C(c1ccc(C#Cc2c(C(F)(F)F)cccc2C(F)(F)F)cc1)N1CCC(O)CC1 | 54.9 |
| Cc1ccc(C#Cc2ccc(C(=O)N3CCC(O)CC3)cc2)cc1 | 33.9 |
| COc1ccc(C#Cc2ccc(C(=O)N3CCC(C#N)(c4ccccc4)CC3)cc2)cc1 | inactive |
| COc1ccc(C#Cc2ccc(C(=O)N3CCC(C)(O)CC3)cc2)cc1 | 5.42 |
| O=C(c1ccc(C#CCc2ccsc2)cc1)N1CCC(O)CC1 | 16.1 |
| CC(O)CC#Cc1ccc(C(=O)N2CCC(O)CC2)cc1 (stereo unspecified) | inactive |
| CC(=O)OCC#Cc1ccc(C(=O)N2CCC(O)CC2)cc1 | inactive |
| COc1ccc(C#Cc2ccc(C(=O)NC(C)C)cc2)cc1 | inactive |
| O=C(CN1CCc2cc(C#Cc3ccccc3)ccc2C1=O)NCCN1CCCCC1 | 3.68 |
| COc1ccc(C#Cc2ccc(C(=O)N[C@H](C)C3CC3)cc2)cc1 | 69 |
| COc1cccc(C#Cc2ccc(C(=O)N3CCC(O)CC3)cc2)c1 | inactive |
| CCC(C)(O)C#Cc1ccc(C(=O)N2CCC(O)CC2)cc1 (stereo unspecified) | inactive |
| COc1ccc(C#Cc2ccc(C(=O)Nc3ccc(F)cn3)cc2)cc1 | 63.9 |
| O=C(c1ccc(C#CC2CC2)cc1)N1CCC(O)CC1 | inactive |
| COc1ccc(C#Cc2ccc(C(=O)N3CCC(C(C)=O)(c4ccccc4)CC3)cc2)cc1 | inactive |
| COc1ccc(C#Cc2ccc(C(=O)N3CC(O)C3)cc2)cc1 | 76.2 |
| COc1ccc(C#Cc2ccc(C(=O)NC3CCC(C)CC3)cc2)cc1 (stereo unspecified) | inactive |
| COc1ccc(C#Cc2ccc(C(=O)N3CCN(c4ccccc4OC)CC3)cc2)cc1 | inactive |
| O=C(c1ccc(C#Cc2ccccc2F)cc1)N1CCC(O)CC1 | 22.4 |
| O=Cc1ccccc1C#Cc1ccc(C(=O)N2CCC(O)CC2)cc1 | 43.7 |
| CC(C)(C)c1ccc(C#Cc2ccc(C(=O)N3CCC(O)CC3)cc2)cc1 | inactive |

| Structure (SMILES) | percent of glutamate max response |
| --- | --- |
| COc1ccc(C#Cc2ccc(C(=O)N[C@H](C)C3CCCCC3)cc2)cc1 | inactive |
| CN(C)c1ccc(C#Cc2ccc(C(=O)N3CCC(O)CC3)cc2)cc1 | inactive |
| COc1ccc(C#Cc2ccc(C(=O)NCc3ccc(C(C)(C)C)cc3)cc2)cc1 | inactive |
| COc1ccc(C#Cc2ccc(C(=O)N3CCC[C@@H](CO)C3)cc2)cc1 | -0.47 |
| O=C(c1ccc(C#CCc2ccccc2)cc1)N1CCC(O)CC1 | 42.2 |
| O=C(CN1CCc2cc(C#Cc3ccccc3)ccc2C1=O)N1CCC2CCCCC2C1 (stereo unspecified) | 26.5 and 64.7 |
| O=C(c1ccc(C#CC2CCCC2)cc1)N1CCC(O)CC1 | inactive |
| COc1ccc(C#Cc2ccc(C(=O)NCCC(C)(C)O)cc2)cc1 | 114 |
| O=C(c1ccc(C#CCC2CCCC2)cc1)N1CCC(O)CC1 | 34 |
| N#Cc1ccc(C#Cc2ccc(C(=O)N3CCC(O)CC3)cc2)cc1 | 17.5 |
| COc1ccc(C#Cc2ccc(C(=O)NCCO)cc2)cc1 | inactive |
| O=C(c1ccc(C#CCOCC2CO2)cc1)N1CCC(O)CC1 (stereo unspecified) | inactive |
| O=C(c1ccc(C#Cc2ccncc2)cc1)N1CCC(O)CC1 | inactive |
| COc1ccc(C#Cc2ccc(C(=O)N3CCN(c4ccccc4)CC3)cc2)cc1 | inactive |
| CC(C)CC#Cc1ccc(C(=O)N2CCC(O)CC2)cc1 | inactive |
| COc1ccc(C#Cc2ccc(C(=O)N3CCC[C@H](C(=O)O)C3)cc2)cc1 | 0.55 |
| O=C(c1ccc(C#CCN2N=NCc3ccccc32)cc1)N1CCC(O)CC1 | inactive |
| O=C(c1ccc(C#CCOc2ccccc2)cc1)N1CCC(O)CC1 | 37.7 |
| COc1ccc(C#Cc2ccc(C(=O)NC3CCC3)cc2)cc1 | inactive |
| COc1ccc(C#Cc2ccc(C(=O)NCC(C)O)cc2)cc1 (stereo unspecified) | inactive |
